Assay [1] has as its system Plasmodium yoelii nigeriensis. Kind of assay: Antimalarial activity against multi drug-resistant Plasmodium yoelii nigeriensis infected in Swiss mice (Mus musculus) assessed as suppression of parasitaemia level at 96 mg/kg, perorally daily for 4 days. The assay is classed as functional. The conditions noted are these: route oral. The procedure, abridged:
(§1)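 Swiss mice (25 ± 1 g) infected day 0 with 1×10^6 parasitized RBC of multidrug-resistant P. yoelii nigeriensis. Groups of five dosed orally in groundnut oil (0.1 ml per dose), days 0–3, two divided doses daily. Parasitaemia read from thin blood smears on day 4 as % suppression. 100% means no parasites seen in 50 oil-immersion fields. β-Arteether was the positive control.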

Assay [2] has as its system Plasmodium yoelii nigeriensis. The assay is described as follows: Antimalarial activity against multi drug-resistant Plasmodium yoelii nigeriensis infected in Swiss mice (Mus musculus) assessed as protection of patent infection at 96 mg/kg, perorally daily for 4 days measured after 28 days. The assay is classed as functional, organism-based. More on the design: dose 96 mg/kg. The procedure, abridged:
(§2)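 Colony-bred Swiss mice (25 ± 1 g) inoculated day 0 with 1×10^6 parasitized RBC of P. yoelii nigeriensis (resistant to chloroquine, mefloquine, halofantrine). Five mice per dose. Oral dosing in groundnut oil, 0.1 ml per dose, days 0–3, given as two divided doses daily. Thin blood smears read through day 28. Mice without patent infection by day 28 scored cured, expressed as cured/treated.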

Assay [3] concerns Plasmodium yoelii nigeriensis. The assay is described as follows: Antimalarial activity against multi drug-resistant Plasmodium yoelii nigeriensis infected in Swiss mice (Mus musculus) assessed as suppression of parasitaemia level at 48 mg/kg, perorally daily for 4 days. It counts as functional. The settings on record: route oral. The method, boiled down: as §1
The subject of assay [4] is Plasmodium yoelii nigeriensis. The assay is described as follows: Antimalarial activity against multi drug-resistant Plasmodium yoelii nigeriensis infected in Swiss mice (Mus musculus) assessed as suppression of parasitaemia level at 24 mg/kg, perorally daily for 4 days. It counts as functional. The conditions noted are these: route oral. The procedure, abridged: as §1

The subject of assay [5] is Plasmodium yoelii nigeriensis. The assay is described as follows: Antimalarial activity against multi drug-resistant Plasmodium yoelii nigeriensis infected in Swiss mice (Mus musculus) assessed as protection of patent infection at 48 mg/kg, perorally daily for 4 days measured after 28 days. The assay is classed as functional, organism-based. More on the design: dose 48 mg/kg. The procedure, abridged:
as §2

For assay [6], the system named is Plasmodium yoelii nigeriensis. The assay is described as follows: Antimalarial activity against multi drug-resistant Plasmodium yoelii nigeriensis infected in Swiss mice (Mus musculus) assessed as protection of patent infection at 24 mg/kg, perorally daily for 4 days measured after 28 days. The assay is classed as functional, organism-based. More on the design: dose 24 mg/kg. The method, boiled down: as §2

The source made the active and inactive calls. The rule behind the calls is not given here.

For the compound `C=C(c1ccc(Oc2ccc(-c3ccccc3)cc2)cc1)C1COC2(CCCCC2)OO1` (stereo unspecified), in assay [1], the Activity is listed as 84.39%. The result in assay [2] was inactive.
Turning to `C=C(c1ccc(Oc2ccc(-c3ccccc3)cc2)cc1)C1COC2(OO1)C1CC3CC(C1)CC2C3` (stereo unspecified), the Activity in assay [1] came out at 100%.
On the same count and under the same terms, as for `C=C(c1ccc(Oc2ccccc2)cc1)C1COC2(OO1)C1CC3CC(C1)CC2C3` (stereo unspecified), the figure is 100%; as for `C=C(c1ccc(Oc2ccc3ccccc3c2)cc1)C1COC2(OO1)C1CC3CC(C1)CC2C3` (stereo unspecified), 100%.
Consider `CCO[C@H]1O[C@@H]2O[C@@]3(C)CC[C@H]4[C@H](C)CC[C@@H]([C@H]1C)[C@@]24OO3` [ARTEMOTIL], for which the Activity in assay [3] and in assay [4] was 100% each time. Moreover, the outcome in assay [5] was Active.
As for `C=C(c1ccc(Oc2cccc3ccccc23)cc1)C1COC2(OO1)C1CC3CC(C1)CC2C3` (stereo unspecified), the Activity in assay [1] is recorded as 93.15%. In addition, the outcome in assay [2] was inactive.
Taken in the same sequence, the figures for `C=C(c1ccc(Oc2cccc3ccccc23)cc1)C1COC2(CCCCC2)OO1` (stereo unspecified) were 92.81% and “inactive”.
With `C=C(c1ccc(Oc2ccc3ccccc3c2)cc1)C1COC2(CCCC2)OO1` (stereo unspecified), the Activity in assay [1], in assay [3] and in assay [4] was 100% each time. Further, the outcome in assay [2] and in assay [5] was Active. Besides, in assay [6], the result was inactive.
Consider `C=C(c1ccc(Oc2cccc3ccccc23)cc1)C1COC2(CCCC2)OO1` (stereo unspecified), for which the Activity in assay [1], in assay [3] and in assay [4] was 100% in each case. The outcome in assay [2] and in assay [5] was Active. Moreover, in assay [6], the result was inactive.
Consider `C=C(c1ccc(Oc2ccccc2)cc1)C1COC2(CCCCC2)OO1` (stereo unspecified), for which the Activity in assay [1] was determined as 100%.
Regarding `C=C(c1ccc(Oc2ccc(-c3ccccc3)cc2)cc1)C1COC2(CCCC2)OO1` (stereo unspecified), the Activity in assay [1] and in assay [3] was 100% throughout. For the same compound, the outcome in assay [2] was Active. For the same compound, the outcome in assay [5] was inactive.
Turning to `C=C(c1ccc(Oc2ccccc2)cc1)C1COC2(CCCC2)OO1` (stereo unspecified), the Activity in assay [1] amounted to 100%.
On the same count and under the same terms, for `C=C(c1ccc(Oc2ccc3ccccc3c2)cc1)C1COC2(CCCCC2)OO1` (stereo unspecified) the value was 100%.

The record behind these values is ChEMBL document CHEMBL1208735, “6-(4'-Aryloxy-phenyl)vinyl-1,2,4-trioxanes: a new series of orally active peroxides effective against multidrug-resistant Plasmodium yoelii in Swiss mice” (2010).
